# Test results reported in article PMC6662154 (ACS Central Science, 2019).
# Where no end group is shown, it is not given here.
# What was measured:
# [1] = system: PAO1 in the bronchoalveolar lavage; experiment: Bacterial burden in bronchoalveolar lavage of PAO1-infected mice; type: in vivo, mouse; conditions: single dose 100 μM at the time of infection; sampled 18 h postinfection
# Outline: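 Female 6-week-old C57BL/6J mice were lightly anaesthetised with inhaled sevoflurane and given PAO1 intranasally (1 × 10^7 CFU in 20 μL PBS). Test compound (100 μM, 1% DMSO) was given with the inoculum; PBS with 1% DMSO served as mock treatment. At 18 h the animals were killed. Lavage was plated for counts. Lungs were formalin-fixed, paraffin-embedded, H&E-stained and scored by degree of inflammation.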
# [2] = target: T1, PscE–PscG heterodimer (Pseudomonas aeruginosa, UniProt P95435); experiment: Fluorescence polarization competitive binding assay
# T1 sequence (P95435 1-115): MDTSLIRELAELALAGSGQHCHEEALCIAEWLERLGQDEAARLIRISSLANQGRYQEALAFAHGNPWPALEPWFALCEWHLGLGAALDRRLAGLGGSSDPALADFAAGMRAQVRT
# T1 sequence (Q9I317 1-67 partner): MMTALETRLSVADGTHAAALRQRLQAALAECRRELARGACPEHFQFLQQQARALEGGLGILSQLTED
# [3] = system: J774A.1 cells infected with PAO1; experiment: LDH release assay, PAO1-infected macrophages; type: cell-based, mouse; conditions: different concentrations, MOI 8, 5 h
# [4] = system: intracellular PAO1 in J774A.1 cells; experiment: Quantification of intracellular bacteria in macrophages; type: cell-based, Pseudomonas aeruginosa; conditions: different concentrations; gentamicin at 2 h postinfection
# Outline: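 J774A.1 cells were seeded at 5 × 10^4 per well, grown 24 h and switched to serum-free medium 1 h before infection with mid-exponential PAO1 at MOI 8. Cells were infected 2 h with test compound (0–100 μM, 2% DMSO), washed, and exposed to gentamicin (50 μg/mL) for 2 h. Lysates were plated for intracellular counts, normalised to mock-treated infected cells; mean ± SD, three experiments.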
# [5] = system: secretion of ExoS by PAO1; experiment: Inhibition of T3SS-mediated effector secretion; type: cell-based, Pseudomonas aeruginosa; conditions: 100 μM; PAO1 grown under low-calcium conditions
# Outline: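 To induce the T3SS, overnight PAO1 was diluted to OD600 0.3 in LB containing 5 mM EGTA and 20 mM MgCl2, with test compound, then shaken gently 3–4 h to OD 1.5. Controls were LB with 2% DMSO, and EGTA/MgCl2 medium with 2% DMSO. Supernatant proteins were TCA-precipitated (10%, 2 h on ice). Secreted and total ExoS were immunoblotted and measured by densitometry as % secreted of total; mean ± SD, three experiments.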
# [6] = target: T2, preformed PscE–PscG heterodimer (Pseudomonas aeruginosa, UniProt Q9I317 1-67; P95435 1-115); experiment: fluorescence polarisation
# T2 sequence (looked up) 1: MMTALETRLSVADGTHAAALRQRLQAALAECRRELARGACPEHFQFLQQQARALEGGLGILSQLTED
# T2 sequence (looked up) 2: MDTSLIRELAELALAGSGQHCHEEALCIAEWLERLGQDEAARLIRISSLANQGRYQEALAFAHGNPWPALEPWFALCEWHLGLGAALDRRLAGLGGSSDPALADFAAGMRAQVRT
# [7] = target: T3, PscG (Pseudomonas aeruginosa, UniProt P95435 1-115); experiment: fluorescence polarisation
# T3 sequence (looked up): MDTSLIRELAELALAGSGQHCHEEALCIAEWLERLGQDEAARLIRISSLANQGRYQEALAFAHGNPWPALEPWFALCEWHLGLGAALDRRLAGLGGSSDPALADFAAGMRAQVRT
# [8] = target: T2, preformed PscE–PscG heterodimer; experiment: ITC
# [9] = target: T2, preformed PscE–PscG heterodimer; experiment: fluorescence polarisation; remark: listed apart in the source
molecule,measurement,setting,value
CC(Oc1ccc(Cl)cc1Cl)C(=O)NCc1ccc2c(c1)OCO2 (stereo not drawn) [MBX-1641],bacterial burden in the bronchoalveolar lavage,[1],reduced bacterial burden
same,competition with FAM-PscF69–85 for PscE–PscG binding (result in words),[2],no effect
same,"inhibition of Pseudomonas-aeruginosa-induced cell lysis (LDH release), in words",[3],inhibited
same,inhibition of intracellular bacterial survival / proliferation of PAO1,[4],inhibited
"C[C@H]1COC2=C1C(=O)C(=O)c1c2ccc2c1CCCC2(C)C [crpTSN, cryptotanshinone]",competition with FAM-PscF69–85 for PscE–PscG binding (result in words),[2],inactive
same,effect on secretion of ExoS,[5],no inhibitory activity
same,"inhibition of Pseudomonas-aeruginosa-induced cell lysis (LDH release), in words",[3],inactive
Cc1coc2c1C(=O)C(=O)c1c-2ccc2c1CCCC2(C)C [tanshinone 2A],competition with FAM-PscF69–85 for PscE–PscG binding (result in words),[2],inactive
"TVTRALRDLMQGILQKI (peptide, UniProt P95434 69-85, looked up, also: fluorescein (FAM) label) [^FAMPscF^69–85]",Kd,[6],0.052 µM
same,Kd,[7],10.8 µM
"TVTRALRDLMQGILQKI (peptide, UniProt P95434 69-85, looked up) [PscF^69–85]",Kd,[8],0.0515 µM
same,IC50,[9],4.32 µM
